Compounds with a hit are over-represented: about 3.5% of the library has one in this group of screens.
ABCB1 block: human ABCB1 inhibition, ABCG2 as counter-screen; P08183; AID 1326; CCRF-Adr cells, JC-1 efflux, flow cytometry; 190,000 tested, 0.067% active; inhibition, % at 6.6 µM; in the data active = inhibition above about 40%;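 note: 0% = vehicle and 100% = reference inhibitor; higher value means more JC-1 retained so stronger ABCB1 efflux block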
Target sequence (P08183 whole entry, looked up): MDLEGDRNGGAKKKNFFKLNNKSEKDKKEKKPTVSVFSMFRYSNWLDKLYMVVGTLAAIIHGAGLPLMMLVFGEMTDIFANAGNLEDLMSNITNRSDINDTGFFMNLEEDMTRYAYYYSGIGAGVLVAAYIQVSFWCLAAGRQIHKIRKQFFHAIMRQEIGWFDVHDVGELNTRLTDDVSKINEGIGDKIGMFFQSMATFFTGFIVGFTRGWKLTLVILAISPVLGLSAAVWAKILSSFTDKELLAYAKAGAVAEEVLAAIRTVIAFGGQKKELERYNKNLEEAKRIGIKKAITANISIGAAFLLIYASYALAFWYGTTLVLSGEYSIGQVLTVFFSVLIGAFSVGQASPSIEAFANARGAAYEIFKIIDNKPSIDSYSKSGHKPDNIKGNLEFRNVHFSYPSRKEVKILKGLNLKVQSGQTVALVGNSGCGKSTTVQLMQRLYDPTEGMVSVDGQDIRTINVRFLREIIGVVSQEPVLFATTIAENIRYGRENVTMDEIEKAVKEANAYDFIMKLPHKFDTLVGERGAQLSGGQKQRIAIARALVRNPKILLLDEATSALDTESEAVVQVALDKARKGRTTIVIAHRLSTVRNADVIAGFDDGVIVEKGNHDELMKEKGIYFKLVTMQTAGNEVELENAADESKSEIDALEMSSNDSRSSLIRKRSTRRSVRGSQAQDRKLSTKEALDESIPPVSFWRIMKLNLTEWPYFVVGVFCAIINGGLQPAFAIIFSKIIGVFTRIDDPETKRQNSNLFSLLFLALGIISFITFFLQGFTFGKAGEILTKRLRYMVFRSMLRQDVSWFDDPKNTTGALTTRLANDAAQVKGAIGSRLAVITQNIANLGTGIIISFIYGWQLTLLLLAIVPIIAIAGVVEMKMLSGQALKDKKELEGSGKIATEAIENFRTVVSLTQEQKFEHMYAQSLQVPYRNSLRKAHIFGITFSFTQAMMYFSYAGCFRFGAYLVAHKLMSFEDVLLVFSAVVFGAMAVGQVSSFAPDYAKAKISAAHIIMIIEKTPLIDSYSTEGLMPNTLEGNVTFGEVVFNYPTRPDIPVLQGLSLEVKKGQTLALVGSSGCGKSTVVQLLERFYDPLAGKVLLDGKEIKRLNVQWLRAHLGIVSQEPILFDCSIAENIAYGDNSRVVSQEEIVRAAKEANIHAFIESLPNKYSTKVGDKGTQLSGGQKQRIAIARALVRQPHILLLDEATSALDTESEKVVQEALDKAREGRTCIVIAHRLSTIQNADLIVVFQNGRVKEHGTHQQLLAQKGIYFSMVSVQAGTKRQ
MEKK3 PB1 HTS: MEKK3-MEK5 PB1 interaction, increase or decrease; bead-based flow cytometry, Alexa488-MEK5 binding to MEKK3; actives lie on both sides; 0 = blocked by unlabeled MEK5, 100 = vehicle; Q99759; 290,000 tested, 1.4% active; binding response (% of control), % at 10 µM;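 active = binding response more than 3 SD above or below the average of its plate-row segment, actives on both sides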;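 note: Alexa488 bead fluorescence after subtracting the streptavidin-only scavenger bead signal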
WT yeast gro inh: growth inhibition of WT yeast, mitochondrial fusion screen; mitochondrial fusion phenotypic screen, WT strain; inhibition, % at 10 µM; 190,000 tested, 2.1% active; AID 1362; in the data active = inhibition above about 58%; tested in S. cerevisiae
ABCG2 block: blocks JC-1 efflux by human ABCG2 transporter | Q9UNQ0 | IgMXP3 cells, flow cytometry | inhibition, % at 6.6 µM | 190,000 tested, 0.1% active;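 active = inhibition above 80%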;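 note: 0% = DMSO and 100% = nicardipine control wells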
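Test system: IgMXP3 cells (ABCG2) mixed with DDAO far-red-labelled CCRF-Adr cells (ABCB1). Reagent: JC-1 transporter substrate. Compound dosing: single test compound dose, 6.6 µM final. Times: 10 min compound exposure, 25 °C. Detection: flow cytometry of retained JC-1 fluorescence. Read-out basis: efflux inhibition in percent versus controls. Controls: nicardipine and DMSO wells.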
MEKK2 mut-MEK5: signal of MEK5 binding to mutant human MEKK2 PB1 domain; bead flow cytometry, Alexa488-MEK5 binding to MEKK2 mutant; percent response, % at 10 µM; 290,000 tested, 0.35% active; AID 1530; in the data active = percent response above about 24%, passing the limit was not always enough
MEKK2wt PB1 HTS: raises or lowers MEK5 binding to wildtype human MEKK2 PB1 domain | Q9Y2U5 | bead flow cytometry, Alexa488-MEK5 binding to MEKK2 WT; actives lie on both sides | binding response (% of control), % at 10 µM | 290,000 tested, 1.1% active | AID 1531; in the data active = binding response below about 67% or above about 130%
MEKK2wt confirm: raises or lowers MEK5 binding to wildtype human MEKK2, retest; shares compounds with MEKK3 PB1 HTS; bead flow cytometry, Alexa488-MEK5 binding to MEKK2 WT; actives lie on both sides; binding response (% of control), % at 10 µM; 5,900 tested, 2.4% active; AID 1892; in the data active = binding response below about 16% or above about 210%; inactive = in between
MEKK2mut confirm: signal of MEK5 binding to mutant human MEKK2, retest. shares compounds with MEKK3 PB1 HTS. bead flow cytometry, Alexa488-MEK5 binding to MEKK2 mutant. percent response, % at 10 µM. 5,900 tested, 2% active. AID 1893; in the data active = percent response mostly above about 71%, no sharp cut-off; inactive = mostly below about 38%;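 note: higher means compound restores mutant binding toward wildtype level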
MEKK3 confirm: confirmation of inhibitors of MEK5 binding to human MEKK3; binding response (% of control), % at 10 µM; 5,900 tested, 1.8% active; bead flow cytometry, Alexa488-MEK5 binding to MEKK3; active compounds read low; shares compounds with MEKK3 PB1 HTS;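 active = binding response below 72% of control, or above a set upper limit, though filed actives all read lower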;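 note: 100% = DMSO only wells and 0% = binding blocked by excess unlabeled MEK5; lower values mean stronger disruption of MEK5 binding to MEKK3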
Starred values were filed as active, the others as inactive; x = no result given; ! = a repeat was not active; [ ] = another dose, or the depositor's remark.

SMILES	ABCB1 block	MEKK3 PB1 HTS	WT yeast gro inh	ABCG2 block	MEKK2 mut-MEK5	MEKK2wt PB1 HTS	MEKK2wt confirm	MEKK2mut confirm	MEKK3 confirm
CCCCC(CC(O)COCCC)c1n[nH]c(=S)n1-c1ccccc1 (stereo not drawn)	0	128*	2	-1	-1	106	106	5	101
CN(C)c1nc(-c2ccccc2)ncc1S(=O)(=O)c1ccccc1	2	103	14	7	3	98	x	x	x
O=C(CNC(=O)c1ccc2ccccc2c1)OCC(=O)N1CCN(S(=O)(=O)c2ccc3ccccc3c2)CC1	0	105	-1	-2	-2	103	x	x	x
O=C1Cc2ccccc2C(=O)N1OCc1ccc(Cl)cc1Cl	-1	101	12	-5	-5	91	x	x	x
CS(=O)(=O)N1CCc2cc(C(=O)N3CCCC3)ccc21	0	132*	-14	0	1	119	97	-4	104
CNC(=O)OC(C)CNS(=O)(=O)c1ccc(C)cc1 (stereo not drawn)	-1	2.0*[inhibitor]	-8	-1	-21	2.0*[inhibitor]	104	18	104
Cc1nc(Nc2nc(CSc3nc4ccccc4[nH]3)cc(=O)[nH]2)nc2ccccc12	0	92	-1	-1	-1	96	x	x	x
Cc1ccc(N2CC(C(=O)N/N=C/c3sccc3C)CC2=O)cc1 (stereo not drawn)	2	135*	1	5	0	104	93	-2	100
CN(CC(=O)NCc1ccncc1)S(=O)(=O)c1ccc2ccccc2c1	1	129*	-7	3	0	111	104	4	101
NNc1nc2c(F)cccc2s1	0	140*	8	-7	0	105	106	0	104
CCCC(=O)Nc1sc(Cc2ccccc2)c(C)c1C(N)=O	0	103	48	1	-1	97	x	x	x
Cc1coc2cc3oc(=O)ccc3cc12	x	97	x	x	0	98	x	x	x
CCCCC1(Cc2ccc(OC)c([N+](=O)[O-])c2)C(=O)N(c2ccccc2)N(c2ccccc2)C1=O	2	113	-2	4	4	107	x	x	x
O=C1CC(c2cccc(Oc3ccccc3)c2)NC(=O)N1 (stereo not drawn)	0	0.0*[inhibitor]	-5	16	-21	-1.0*[inhibitor]	101	2	101
O=C(NNc1cc(Cl)ccc1Cl)C1CCC1	x	90	x	x	-12	96	x	x	x
COCCNC(=O)c1n[nH]c2ccccc12	0	70*[inhibitor]	-41	0	-3	85	105	-2	104
CC(=O)OC1CC(C)N(C(=O)c2ccccc2)c2ccc(C)cc21 (stereo not drawn)	0	106	9	0	5	105	x	x	x
COc1ccc(CNCCC(c2ccc(F)cc2)c2ccc(OC(C)C)cc2)cc1OC (stereo not drawn)	x	71	x	x	-5	82	x	x	x
Cc1ccc(N/C=C2\C(=O)N(c3ccc(F)cc3F)C(c3cccnc3)S2(=O)=O)cc1 (stereo not drawn)	x	131*	x	x	27	113	104	0	101
CCOC(=O)c1c(NC(=O)CCC(=O)N2CCOCC2)sc2c1CC(C)(C)OC2	0	79*[inhibitor]	-3	2	-1	85	100	6	101
OC(COc1ccc(Cl)cc1)CN1CCN(c2cccc(Cl)c2)CC1 (stereo not drawn)	x	97	x	x	5	101	x	x	x
Cc1ccc(S(=O)(=O)Oc2ccccc2/C=N/N=C(N)N)cc1	1	115	-18	2	19	149*	118	14	102
N#CC(C#N)=C1C=CC=CN1/C(=C\c1ccccc1)C(=O)c1cccs1	-1	107	-7	16	7	88	x	x	x
COc1ccc(/C=N/NC(=S)Nc2cc(S(=O)(=O)N3CCOCC3)ccc2N2CCOCC2)cc1O	0	85	6	-2	-4	89	x	x	x
CCc1ccc(C(=O)C[n+]2cccc3cc(OC)ccc32)cc1	x	99	x	x	13	118	x	x	x
SMILES	ABCB1 block	MEKK3 PB1 HTS	WT yeast gro inh	ABCG2 block	MEKK2 mut-MEK5	MEKK2wt PB1 HTS	MEKK2wt confirm	MEKK2mut confirm	MEKK3 confirm
COc1ccc(N2CCN(C(=O)C3CCN(S(=O)(=O)c4cccs4)CC3)CC2)cc1	-1	100	-5	2	-3	96	x	x	x
COc1cccc(-n2c(C)n[nH]c2=O)c1	0	3.0*[inhibitor]	-17	1	-14	3.0*[inhibitor]	102	5	100
CCCCCCCNC(=O)C1(CC2CC(c3ccc(Cl)cc3)=NO2)CCNCC1 (stereo not drawn)	x	106	x	x	11	158*	150	22	105
CC1CCCC(NC(=O)Cc2ccc(Br)cc2)C1C (stereo not drawn)	0	131*	2	0	8	101	99	2	102
S=C(NCCC(c1ccccc1)c1ccccc1)Nc1cccc(Cl)c1	3	95	80*	21	32*	5.0*	105	-5	102
COc1ccc(/C=N/Nc2cc(N3CCCC3)nc(N3CCCC3)n2)cc1	1	130*	75*	2	4	142*	160	33	108
COC(=O)c1ccc(Oc2ccc(C(F)(F)F)cn2)cc1	1	152*	41	7	7	129	103	-2	96
CC(C)COc1ccc(CN=C(N)N=C(N)N)cc1Cl	0	106	0	1	25	139*	112	1	89
CCCCC1(C)Cc2ccccc2C(=S)N1 (stereo not drawn)	0	2.0*[inhibitor]	39	1	-16	2.0*[inhibitor]	108	2	103
COCCN1CCn2c(nc3cc(NC(=O)c4cccs4)ccc32)C1	x	116	13	x	7	110	x	x	x
O=C(NC(=S)Nc1ccc(CN2CCOCC2)cc1)c1cccc([N+](=O)[O-])c1	0	145*	4	8	-1	105	106	2	105
COc1ccccc1CN1CCC(n2nccc2NC(=O)CCCc2ccccc2)CC1	x	103	x	x	19	142*	162	54	113
COC(=O)c1cc(C)cc(=O)o1	x	100	x	x	-1	99	x	x	x
